From ChEMBL document CHEMBL4513216, “Probing the Open Global Health Chemical Diversity Library for Multistage-Active Starting Points for Next-Generation Antimalarials” (ACS Infect Dis, 2020)

assay: Toxicity liver stage against HepG2, at 10uM; assay type: cell-based; design: test concentration 10 uM, cell line HepG2-A16-CD81EGFP; settings: human, HepG2-A16-CD81EGFP cells; read-out: INHIBITION
How it was run: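 Uninfected HepG2-A16-CD81EGFP cells, 3 × 10^3 per well, 1536-well, plated on prespotted compound at 10 μM final, parasite-free screening media added to match infected plates; puromycin 10 μM positive, DMSO 0.5% negative; run in parallel with 48 h PbLuc assay at 37 °C, 5% CO2; viability by CellTiter-Glo luminescence, normalized to controls.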

SMILES	cytotoxicity at 10 µM
CC(C)CCNC(=O)c1csc(NC2CC2)n1	-0.243%
CCN(CCn1cccn1)Cc1nc(-c2cc(F)ccc2F)oc1C	-1.57%
COCCN1CCC2(CC1)CC(NCc1cncn1C)c1ccccc12 (stereo not given)	-8.13%
COc1ccc(Cl)c(NCC(=O)NCC(=O)N2CCCC2)c1	-5.7%
c1cc([C@H]2C[C@@H]3CCN(Cc4nccs4)C[C@H]3O2)ncn1	-150%
Cc1ccsc1C(=O)N1CCC2(CC(N(C)c3ccncn3)C2)C1 (stereo not given)	-5.75%
CCC(CO)N(Cc1ccccn1)C(=O)c1ccc(CSC)o1 (stereo not given)	-5.06%
O=C(NCC(Cc1cccc(F)c1)N1CCCC1=O)c1cnccn1 (stereo not given)	-5.06%
CN(CCc1ccccn1)C(=O)c1cnn(-c2ccccc2F)c1N	-4.85%
CN(C)c1cc(C(=O)N2CCCN(c3cccnn3)CC2)ccn1	-8.19%
CN(CC1CC1)S(=O)(=O)c1ccc(C(F)(F)F)cc1C#N	2.95%
CCC(CC)CN1CCN(CC(=O)Nc2cccc3nsnc23)CC1	6.16%
NC(=O)c1cnc(NCC(=O)NCc2ccco2)c(Cl)c1	3.97%
Cn1cc(C(=O)Nc2cccc(-c3ccc4c(c3)CCO4)n2)ccc1=O	3.72%
CC(C)(C)CC(=O)N1C[C@H]2CCN[C@H]2C1	4.19%
CCC(=O)N1CC[C@H](O)[C@@H]1Cc1ccccc1	0.081%
CN(C)c1nc2c(c(N(C)Cc3n[nH]c4c3CCCCC4)n1)CCNC2	2.95%
Cc1cc(CN2CCN(S(=O)(=O)c3c(C)c(Cl)cc(C)c3Cl)CC2)on1	-8.87%
Cc1noc(C2CCCN(C(=O)c3cc(Cl)ccc3F)C2)n1 (stereo not given)	2.66%
Cn1nccc1-c1cnc2n1CCC21CCN(C(=O)C2(C)CC2)CC1	-123%
Cc1ccccc1CS(=O)(=O)CC(=O)N(C)Cc1ccccc1F	-0.969%
CCN(C(C)=O)C(c1cccnc1)c1cc(C)cc(C)c1 (stereo not given)	6.72%

SMILES	cytotoxicity at 10 µM
Cc1ccc(F)c(C(=O)N2C[C@@H](C(=O)O)[C@H](c3ccccc3)C2)c1Cl	-6.06%
Cc1ccnn1CCC(=O)N1C[C@@H]2CC[C@H]1CN(CC(=O)N(C)C)C2	8.42%
Cn1c2c(ccc1=O)CC(NC(=O)c1ccsc1)CC2 (stereo not given)	-1.87%
CC(C)Nc1ncnc2c1CCN(C(=O)CCc1ccccc1)CC2	-72%
Cc1ccc(C(=O)NS(=O)(=O)c2cc(Cl)ccc2Cl)c(=O)[nH]1	-5.72%
CN(CCc1ncnn1C1Cc2ccccc2C1)C1CCS(=O)(=O)C1 (stereo not given)	-3.54%
O=C1COc2ccc(C(=O)NS(=O)(=O)c3ccccc3F)cc2N1	-0.185%
O=C(NCCN1CCCc2ccccc21)c1scnc1Cl	-3.41%
Cc1cnc(C(=O)N2CCNCC2C(=O)NCc2ccncc2)cn1 (stereo not given)	0.89%
CCn1[nH]c(C)c2c(C(F)(F)C(F)(F)F)cc(=O)nc1-2	-9.29%
Cc1ccccc1CCC1CCCN(Cc2c(C)[nH]c(=O)[nH]c2=O)C1 (stereo not given)	5%
Cc1ccc(C)n1-c1c(C(=O)NCC(c2ccsc2)N(C)C)cnn1C (stereo not given)	17.1%
Cc1ccc(C(=O)N2CCN(C(=O)Cc3ccccn3)CC2)c(C)c1	-4.74%
Cc1noc(C)c1-c1ccnc(C2CCNCC2)c1	-8.41%
Cc1nc(C)n(CC2CCCN2CC(=O)NCCC#N)n1 (stereo not given)	-2.78%
Cc1ccc(CCC(=O)N2CCC(Nc3cccnn3)CC2)cc1	-5.36%
Cc1nc(O)cc(CCNC(=O)CN2CCCCCC2)n1	0.458%
COc1ccccc1OC1CCN(C(=O)c2cnc(C)s2)CC1	-19.2%
Cc1ccc(F)c(NS(=O)(=O)c2cc(C(=O)O)oc2C)c1	-3.52%
Cc1cnn(C2CCCN(C(=O)c3ccnc(N(C)C)c3)C2)c1 (stereo not given)	5.15%
CN(C)c1ncccc1CNS(=O)(=O)c1ccccc1F	-4.81%
CCCc1ncc(C(=O)N2CCOC(c3nc(C)n[nH]3)C2)s1 (stereo not given)	-0.12%

SMILES	cytotoxicity at 10 µM
Cc1ccc(-c2ncc(CNc3cnccc3CO)s2)cc1	-7.65%
COc1ccc2cc(C(=O)N3CCCCC3CC(N)=O)[nH]c2c1 (stereo not given)	-12.3%
CC(C)NC(=O)NCCCOC1CCOCC1	-17%
CCOCCC(=O)N1CCCC(c2cc(C(F)(F)F)[nH]n2)C1 (stereo not given)	-0.819%
Cc1c(C(=O)N(C)CC(C)O)sc2nc(C(F)(F)F)ccc12 (stereo not given)	-0.943%
COc1ccc(CN2CC[C@@]3(O)CCCC[C@H]3C2)cc1C(=O)O	-3.12%
CCN(C)S(=O)(=O)N(CC)Cc1cccc(-c2ccncc2)c1	-11.5%
CC(=O)NCCCSC1CCN(c2ccccc2F)C1=O (stereo not given)	-2.45%
Cc1nccc(CNS(=O)(=O)N(C)Cc2ccc(Cl)cc2)n1	29.5%
COc1cc(N[C@@H](Cc2ccccc2)C(N)=O)ncn1	10.1%
CCOc1ccc(Cl)c(C(=O)N2CCN(C(=O)c3ccoc3C)CC2)n1	-6.69%
CC(C)c1ccc(OCC(=O)NS(=O)(=O)c2cccnc2)cc1	-5.19%
CC(C)(C)NC(=O)Cn1nc(C2CC2)cc(C(F)(F)F)c1=O	-13.9%
COc1ccc(CC(=O)N2CC[C@H](CO)[C@H](O)C2)c(OC)c1	-0.392%
O=S(=O)(NCC1CCCN(Cc2ccccc2F)C1)C1CC1 (stereo not given)	-8.27%
CCc1cc(N(C)Cc2ncc[nH]2)nc(N2CCOCC2)n1	-1.61%
c1cc(CN2CCO[C@H]3[C@H](OCCN4CCCC4)CC[C@@H]32)ccn1	-1.95%
CC(C)N1CCCC1c1csc(N)n1 (stereo not given)	2.33%
CC(=O)N1CCC(C(=O)NC2CC(C)(C)Oc3cc(C)ccc32)CC1 (stereo not given)	-5.41%
Cn1cc(CC2CCN(C(=O)NCc3csc(C4CC4)n3)C2)cn1 (stereo not given)	5.22%
N#Cc1ccc(OCCn2cccn2)cc1	11.2%
O=C(CS(=O)(=O)c1ccccn1)NC1CCCc2ccccc21 (stereo not given)	-4.04%

SMILES	cytotoxicity at 10 µM
COc1ccc2[nH]c(CNc3cc(C4CCNCC4)nc(C)n3)cc2c1	-13.4%
Cc1ccc(N2CCCC(NCC(=O)NC3CCOCC3)C2)nn1 (stereo not given)	3.08%
Cc1nnc(CN2CCN(CC(O)c3cccc(F)c3)CC2)n1C (stereo not given)	-1.92%
COCC1CN(C(=O)c2ccoc2)Cc2cnn(CC3CCOCC3)c21 (stereo not given)	2.77%
Cc1nc(NCCN2CCCC2=O)cc(C2CN(C(C)C)CCO2)n1 (stereo not given)	3.88%
COc1ccc(COCC(O)CNC(=O)c2cccnc2)cc1 (stereo not given)	7.94%
COCC1CCN(C(=O)c2cn(Cc3ccccc3F)nn2)CC1	1.89%
COCCN1CCC2(CCC1=O)CN(c1ccnc(SC)n1)CCN2C (stereo not given)	2.41%
Cc1csc(C(=O)N2CC(S(=O)(=O)C3CCCCC3)C2)c1	-2.83%
Cc1ccc2nc(N3CCN(CC(=O)NC(C)C)CC3)cc(C)c2c1	-14.7%
COCCN1CCC(C(=O)N(C)Cc2cccc(Cl)c2)C1 (stereo not given)	-28.6%
COCC1CN(C(=O)Nc2ccc(Cl)cc2Cl)CCO1 (stereo not given)	4.26%
O=C(NC1CC1)C1(Cc2cc(-c3ccc(F)cc3F)no2)CCOCC1	11%
CC(O)CN1CCC(CNCc2ccc(C#N)cc2)CC1 (stereo not given)	8.83%
CCOC(=O)CN1CCC2(CC1)CC(=O)c1ccc3ccccc3c1O2	3.33%
CN(C)CCN(Cc1cccc(F)c1)C(=O)c1ccc2nccn2c1	-0.0817%
Cc1csc2c(=O)n(CCN3CCC(c4ccccc4)CC3)cnc12	1.2%
Cc1cc(CC(=O)NC(C)c2ccc(OCC3CC3)c(F)c2)n[nH]1 (stereo not given)	4.75%
Cc1cccc(NC(=O)C2CCc3ccccc3N2)c1 (stereo not given)	-5.92%
Cc1nc(N2CCOCC2)nc2c1CCN(C(=O)NC1CCCC1)CC2	3.41%
COCC(C)NC(=O)CN1CCC2(CC1)OCCO2 (stereo not given)	7.3%
Cc1cc2nc(-c3ccccc3)cc(NCC3CCCOC3)n2n1 (stereo not given)	-3.54%

SMILES	cytotoxicity at 10 µM
COc1cccc(COCC(=O)N2CCCC(N3CCCC3)CC2)c1 (stereo not given)	-4.82%
CN1CCN(c2ccc(F)cc2C(N)=O)CC1	6.11%
Cc1ccc(C(=O)N2CC[C@H](N3CCOCC3)[C@H](CCCO)C2)cc1O	-154%
COc1ccc(OC)c(CNC2CCCc3nc(N(C)C)ncc32)c1 (stereo not given)	-11.2%
N#Cc1cccc(OCC(=O)N(Cc2ccncc2)C2CC2)c1	-44.2%
COc1ccc2cnn(CC(=O)NC3CCCCC3)c(=O)c2c1OC	-2.49%
Cc1ccc(OCCN2CCCC(c3cc(C(N)=O)[nH]n3)C2)cc1 (stereo not given)	-9.14%
O=C(CCCc1ccccc1)N1CCC(Nc2cccnn2)CC1	-5.89%
CCc1nnc2n1CCN(C(=O)c1ccccc1OCC1CC1)C2	2.3%
CCCc1cc(C(=O)N2CCOC(c3nc(-c4cccs4)no3)C2)no1 (stereo not given)	8.37%
Cc1ccc(C(=O)O)c(N2CC(C)(C)[C@@](C)(O)C2)n1	4.5%
CCC(C#N)NC(=O)c1ccc(Oc2cccnc2)cc1 (stereo not given)	-5.82%
COCC(=O)NCC1CCC(c2nnc(-c3cccnc3)o2)CC1 (stereo not given)	-2.74%
c1cncc(-c2noc(CN3CCOC(Cn4cccn4)C3)n2)c1 (stereo not given)	-11.4%
c1ncc2c(n1)CN(CC1CCCCO1)CC2 (stereo not given)	2.93%
Cc1cc(C)n(CC2CCCN2C(=O)c2ccc3[nH]c(=O)[nH]c3c2)n1 (stereo not given)	3.18%
O=C(C1CCCN(CCc2ccc3c(c2)CCO3)C1)N1CCCC1 (stereo not given)	-19.8%
CCN1CC2(CCC1=O)CCN(CCc1nccn1C)CC2	4.65%
CCN(CC)c1nc2ccsc2c(=O)n1CCC(=O)NC1CCCC1	7.19%
O=C1[C@@H]2CCN(Cc3ccncc3)C[C@@H]2OCCN1c1ccccc1	-1.06%
Cc1noc(C)c1CN(C)Cc1csc(-c2ncccn2)n1	16.5%
Cc1cc(C(=O)NC2CCc3c(ccc(=O)n3CCN(C)C)C2)no1 (stereo not given)	-0.58%
